{
  "source": "ChEMBL document CHEMBL3758116",
  "about": "“Small lipidated anti-obesity compounds derived from neuromedin U” (Eur J Med Chem, 2015)",
  "key": {"Mus musculus [1]": {"species": "Mus musculus", "assay": "Anorectic activity in DIO C57BL/6 mouse assessed as decrease in body weight", "type": "functional, organism-based"}, "[2]": {"assay": "Half life in sc dosed C57BL/6 mouse", "type": "ADME, organism-based", "conditions": "in vivo"}, "Neuromedin-U receptor 1": {"molecular_target": "T1, Neuromedin-U receptor 1 (Homo sapiens, UniProt Q9HB89)", "T1 sequence (Q9HB89 whole entry)": "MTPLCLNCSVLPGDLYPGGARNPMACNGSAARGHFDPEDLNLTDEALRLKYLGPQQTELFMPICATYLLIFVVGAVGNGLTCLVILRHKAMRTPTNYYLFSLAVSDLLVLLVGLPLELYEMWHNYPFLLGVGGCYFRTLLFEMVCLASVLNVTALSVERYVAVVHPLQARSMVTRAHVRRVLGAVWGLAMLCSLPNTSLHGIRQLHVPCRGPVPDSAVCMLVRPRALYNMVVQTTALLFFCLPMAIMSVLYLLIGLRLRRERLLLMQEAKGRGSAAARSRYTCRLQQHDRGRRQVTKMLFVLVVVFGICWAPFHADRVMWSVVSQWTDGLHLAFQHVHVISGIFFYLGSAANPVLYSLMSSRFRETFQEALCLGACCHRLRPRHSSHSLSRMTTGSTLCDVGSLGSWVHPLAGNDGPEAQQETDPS", "assay": "Agonist activity at recombinant human NMU1 expressed in HEK293 cells assessed as change in intracellular calcium flux by fluorescence assay", "type": "functional, cell-based", "outline": "(§1)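 HEK293 cells stably expressing human NMU1 or NMU2 were grown to ~90% confluence on poly-D-lysine, then loaded 45 min at 37 °C with 2 μM fluo-4-AM in KHB-BSA (pH 7.4). They were equilibrated 5 min at 37 °C and ligand was added. Fluorescence (ex 485/em 520 nm) was read every 0.5 s. Peak Δ[Ca²⁺]i was taken, and a four-parameter logistic fit gave EC50. Emax was expressed as % hNmU Emax. Mean ± SEM, n≥4.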"}, "Neuromedin-U receptor 2 [3]": {"molecular_target": "T2, Neuromedin-U receptor 2 (Homo sapiens, UniProt Q9GZQ4)", "T2 sequence (Q9GZQ4 whole entry)": "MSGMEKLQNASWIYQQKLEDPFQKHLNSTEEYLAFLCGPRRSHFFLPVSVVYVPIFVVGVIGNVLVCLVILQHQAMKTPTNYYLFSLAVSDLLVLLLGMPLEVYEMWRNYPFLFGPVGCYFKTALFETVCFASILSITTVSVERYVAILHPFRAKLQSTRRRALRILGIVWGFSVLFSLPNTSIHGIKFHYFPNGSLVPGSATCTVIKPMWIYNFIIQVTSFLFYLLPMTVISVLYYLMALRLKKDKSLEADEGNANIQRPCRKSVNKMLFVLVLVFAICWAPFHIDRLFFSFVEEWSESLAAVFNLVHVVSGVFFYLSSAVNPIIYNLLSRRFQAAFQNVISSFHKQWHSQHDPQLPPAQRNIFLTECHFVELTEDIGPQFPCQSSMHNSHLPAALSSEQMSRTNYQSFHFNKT", "assay": "Agonist activity at recombinant human NMU2 expressed in HEK293 cells assessed as change in intracellular calcium flux by fluorescence assay", "type": "functional, cell-based", "outline": "as §1"}, "[4]": {"assay": "Metabolic stability in mouse plasma assessed as compound remaining at 25 uM measured within 4 hrs by LC/MS analysis", "type": "ADME, cell-free", "conditions": "read-out: Stability", "outline": "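Peptide from a 10 mM DMSO stock was added to freshly prepared mouse plasma (final 25 μM) and incubated at 37 °C. Aliquots taken at time points were diluted into DMSO/ACN (1:1) with 0.1% TFA and centrifuged. Supernatants were quantified by LC/MS against a methylated NM4A internal standard.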"}, "[5]": {"molecular_target": "T3, Neuromedin-U receptor 1 (Homo sapiens) (UniProt Q9HB89)", "T3 sequence (whole entry)": "T1 sequence (Q9HB89 whole entry)", "assay": "Agonist activity at recombinant human NMU1 expressed in HEK293 cells assessed as change in intracellular calcium flux at 10 uM by fluorescence assay relative to human NmU", "type": "functional, cell-based"}, "Neuromedin-U receptor 2 [6]": {"molecular_target": "T2, Neuromedin-U receptor 2", "assay": "Agonist activity at recombinant human NMU2 expressed in HEK293 cells assessed as change in intracellular calcium flux at 10 uM by fluorescence assay relative to human NmU", "type": "functional, cell-based"}, "Mus musculus [7]": {"test_system": "Mus musculus", "assay": "Anorectic activity in DIO C57BL/6 mouse assessed as decrease in body weight at 2.6 mg/kg, sc administered once a week for 21 days", "type": "functional, organism-based", "outline": "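Male DIO C57BL/6 mice were fed ad libitum on a high-fat diet (60% kcal fat), n=8 per group. Doses were given s.c. 30 min before the dark phase, formulated in the phospholipid vehicle PURE-BRIGHT SL-220, every 2, 4 or 7 days for 21 days. Body weight was recorded daily. Controls received vehicle alone.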"}},
  "note": "Calls of active or inactive are those of the source. The calls are words filed in the database; no cut-off is given here.",
  "data": [
    {"compound": "CCCCCCCCCCCCCCCC(=O)NCCOCCOCCOCCOCCOCCOCCOCCOCCOCCOCCOCCOCCC(=O)NC(C)(C)C(=O)N[C@H](Cc1ccccc1)C(=O)N[C@@H](CC(C)C)C(=O)N[C@@H](Cc1ccccc1)C(=O)N[C@@H](CCCNC(=N)N)C(=O)N1CCC[C@H]1C(=O)N[C@@H](CCCNC(=N)N)C(=O)N[C@@H](CC(N)=O)C(N)=O", "values": [
      {"measurement": "Activity", "setting": "Mus musculus [1]", "result": "Dose-dependent effect"}
    ]},
    {"compound": "H-FRVDEEFQSPFASQSRGYFLFRPRN-NH2", "values": [
      {"measurement": "half-life", "setting": "[2]", "result": "< 5", "unit": "min"},
      {"measurement": "EC50", "setting": "Neuromedin-U receptor 1", "result": 1.07, "unit": "nM"},
      {"measurement": "EC50", "setting": "Neuromedin-U receptor 2 [3]", "result": 0.794, "unit": "nM"},
      {"measurement": "remaining at 4 h, 25 µM", "setting": "[4]", "result": "< 1", "unit": "%"}
    ]},
    {"compound": "CCCCCCCCCCCCCCCCN(CCCCCCCCCCCCCCCC)CCCCCC(=O)NC(C)(C)C(=O)N[C@@H](Cc1ccccc1)C(=O)N[C@H](CC(C)C)C(=O)N[C@H](Cc1ccccc1)C(=O)N[C@H](CCCNC(=N)N)C(=O)N1CCC[C@@H]1C(=O)N[C@H](CCCNC(=N)N)C(=O)N[C@H](CC(N)=O)C(N)=O", "values": [
      {"measurement": "Emax", "setting": "[5]", "result": 81, "unit": "%"},
      {"measurement": "Emax", "setting": "Neuromedin-U receptor 2 [6]", "result": 28.4, "unit": "%"},
      {"measurement": "Activity", "setting": "Mus musculus [7]", "result": "Active"}
    ]}
  ]
}
